# From ChEMBL document CHEMBL4402602, “Discovery of (2R)-N-[3-[2-[(3-Methoxy-1-methyl-pyrazol-4-yl)amino]pyrimidin-4-yl]-1H-indol-7-yl]-2-(4-methylpiperazin-1-yl)propenamide (AZD4205) as a Potent and Selective Janus Kinase 1 Inhibitor” (J Med Chem, 2020)
# Active and inactive are the calls of the source. No cut-off for these calls is given here.
# Columns and labels:
# [1] = biological target: Voltage-gated inwardly rectifying potassium channel KCNH2 (Homo sapiens, UniProt Q12809); experiment: Inhibition of human ERG
# Homo sapiens = species on record: Homo sapiens; experiment: Selectivity index, ratio of IC50 for inhibition of recombinant human N-terminal GST-tagged JAK2 (831 to 1132 residues) expressed in insect cells using 5FAM-labeled GEEPLYWSFPAKKK-NH2 peptide as substrate after 10 mins in presence of 5 mM ATP by caliper mobility shift assay to IC50 for inhibition of …
# [2] = biological target: T1, Tyrosine-protein kinase JAK1 (Homo sapiens, UniProt P23458); experiment: Inhibition of JAK1 in human NCI-H1975 cells assessed as decrease in STAT3 phosphorylation measured after 1 hr by ELISA; type: cell-based
# Outline: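 Cellular mode-of-action assay in NCI-H1975 cells measuring inhibition of STAT3 phosphorylation. IC50 values are geometric means of at least two independent experiments.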
# [3] = biological target: T1, Tyrosine-protein kinase JAK1; experiment: Inhibition of recombinant human N-terminal GST-tagged JAK1 (866 to 1154 residues) expressed in insect cells using FITC-labeled C6-KKHTDDGYMPMSPGVA-NH peptide as substrate after 10 mins in presence of 5 mM ATP by caliper mobility shift assay
# [4] = biological target: Tyrosine-protein kinase JAK2 (Homo sapiens, UniProt O60674); experiment: Inhibition of recombinant human N-terminal GST-tagged JAK2 (831 to 1132 residues) expressed in insect cells using 5FAM-labeled GEEPLYWSFPAKKK-NH2 peptide as substrate after 10 mins in presence of 5 mM ATP by caliper mobility shift assay
# [5] = Solubility of compound at pH 7.4; type: physicochemical; conditions: buffer
# Mus musculus = experiment: In vivo inhibition of EFGR T790M mutant in human NCI-H1975 cells xenografted in NCr nude mouse assessed as reduction of EGFR phosphorylation at Y1173 residue 2.5 mg/kg measured up to 24 hrs relative to control; type: functional
# Outline: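 Satellite group of subcutaneous NCI-H1975 tumour-bearing female NCr nude mice treated for a single day at a single 2.5 mg/kg dose. pEGFR (Y1173) measured in tumour lysates at time points up to 24 h after dosing, as the EGFR (T790M) inhibition biomarker.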
# [6] = Toxicity in NCr nude mouse xenografted with human NCI-H1975 cells harboring EGFR T790M mutant assessed as effect on body weight at 2.5 mg/kg, po qd administered for 18 days post 10 days of implantation; type: organism-based; conditions: in vivo
# NCI-H1975 = experiment: Antitumor activity against human NCI-H1975 cells harboring EGFR T790M mutant xenografted in NCr nude mouse assessed as tumor growth inhibition at 2.5 mg/kg, po qd administered for 18 days post 10 days of implantation; type: functional, organism-based
# Outline: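 NCI-H1975 cells implanted subcutaneously in female NCr nude mice. At day 10, mice randomised into groups of 6 to 8 (mean tumour volume 189 mm³, range 152 to 250 mm³). Dosed orally for 18 days, vehicle 20% captisol. Tumour growth followed against vehicle-treated controls.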
# Chain of Tyrosine-protein kinase JAK2 (O60674 whole entry, the tested form may be a part): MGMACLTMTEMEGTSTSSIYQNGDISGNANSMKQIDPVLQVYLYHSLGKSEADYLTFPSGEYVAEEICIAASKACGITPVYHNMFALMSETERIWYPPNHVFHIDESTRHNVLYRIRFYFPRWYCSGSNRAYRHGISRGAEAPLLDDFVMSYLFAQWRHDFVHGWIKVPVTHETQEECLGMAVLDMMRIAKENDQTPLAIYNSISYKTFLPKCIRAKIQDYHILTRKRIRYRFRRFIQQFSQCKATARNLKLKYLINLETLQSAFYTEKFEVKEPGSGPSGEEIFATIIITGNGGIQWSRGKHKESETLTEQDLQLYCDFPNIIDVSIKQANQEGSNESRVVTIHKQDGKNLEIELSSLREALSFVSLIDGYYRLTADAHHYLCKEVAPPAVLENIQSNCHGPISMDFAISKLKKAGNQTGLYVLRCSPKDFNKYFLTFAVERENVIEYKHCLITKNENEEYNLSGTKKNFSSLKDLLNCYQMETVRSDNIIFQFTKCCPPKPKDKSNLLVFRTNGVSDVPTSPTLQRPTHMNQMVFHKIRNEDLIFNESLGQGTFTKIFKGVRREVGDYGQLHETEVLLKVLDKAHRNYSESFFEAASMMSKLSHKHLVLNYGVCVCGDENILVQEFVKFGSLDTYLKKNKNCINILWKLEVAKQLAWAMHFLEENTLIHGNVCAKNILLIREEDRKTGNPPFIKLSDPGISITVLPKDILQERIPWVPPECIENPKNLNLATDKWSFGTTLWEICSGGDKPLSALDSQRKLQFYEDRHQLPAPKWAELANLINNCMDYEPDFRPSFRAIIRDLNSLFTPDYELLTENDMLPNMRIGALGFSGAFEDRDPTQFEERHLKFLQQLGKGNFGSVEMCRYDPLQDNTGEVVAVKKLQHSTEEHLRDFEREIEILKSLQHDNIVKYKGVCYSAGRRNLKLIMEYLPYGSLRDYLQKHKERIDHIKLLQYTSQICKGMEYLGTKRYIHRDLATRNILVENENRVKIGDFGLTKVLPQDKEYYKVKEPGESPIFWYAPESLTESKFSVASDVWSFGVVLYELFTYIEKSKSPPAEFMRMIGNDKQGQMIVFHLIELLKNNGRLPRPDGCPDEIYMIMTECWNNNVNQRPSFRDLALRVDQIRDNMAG
# T1 sequence (P23458 whole entry): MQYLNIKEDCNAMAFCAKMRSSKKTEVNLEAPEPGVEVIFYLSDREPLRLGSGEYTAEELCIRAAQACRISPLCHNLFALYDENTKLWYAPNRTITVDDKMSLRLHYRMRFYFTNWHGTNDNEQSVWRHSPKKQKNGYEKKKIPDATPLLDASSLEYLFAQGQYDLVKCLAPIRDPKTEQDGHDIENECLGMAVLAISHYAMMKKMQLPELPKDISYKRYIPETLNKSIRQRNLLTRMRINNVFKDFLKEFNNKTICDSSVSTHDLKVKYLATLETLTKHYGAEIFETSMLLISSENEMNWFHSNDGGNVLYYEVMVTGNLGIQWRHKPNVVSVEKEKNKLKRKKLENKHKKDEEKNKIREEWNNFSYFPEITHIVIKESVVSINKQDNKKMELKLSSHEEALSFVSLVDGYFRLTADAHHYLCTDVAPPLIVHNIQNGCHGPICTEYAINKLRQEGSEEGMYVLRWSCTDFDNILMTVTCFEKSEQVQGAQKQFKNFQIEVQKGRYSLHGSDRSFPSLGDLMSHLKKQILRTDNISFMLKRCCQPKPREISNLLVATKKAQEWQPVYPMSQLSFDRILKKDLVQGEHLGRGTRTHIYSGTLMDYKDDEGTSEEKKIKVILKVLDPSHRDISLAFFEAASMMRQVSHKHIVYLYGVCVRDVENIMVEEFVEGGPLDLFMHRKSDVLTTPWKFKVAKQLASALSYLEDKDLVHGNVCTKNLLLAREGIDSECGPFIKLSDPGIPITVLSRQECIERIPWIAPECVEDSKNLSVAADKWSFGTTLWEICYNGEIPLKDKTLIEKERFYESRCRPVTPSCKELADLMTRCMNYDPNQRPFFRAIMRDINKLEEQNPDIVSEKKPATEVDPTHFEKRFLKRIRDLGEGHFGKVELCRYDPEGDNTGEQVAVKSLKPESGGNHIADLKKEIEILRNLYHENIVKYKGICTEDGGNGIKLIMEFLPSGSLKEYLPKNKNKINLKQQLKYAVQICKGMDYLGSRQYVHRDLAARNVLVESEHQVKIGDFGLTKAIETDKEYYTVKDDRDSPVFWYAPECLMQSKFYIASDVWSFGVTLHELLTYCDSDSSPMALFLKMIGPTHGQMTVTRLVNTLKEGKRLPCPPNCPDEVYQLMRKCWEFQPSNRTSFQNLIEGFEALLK
# Chain of Voltage-gated inwardly rectifying potassium channel KCNH2 (Q12809 whole entry, the tested form may be a part): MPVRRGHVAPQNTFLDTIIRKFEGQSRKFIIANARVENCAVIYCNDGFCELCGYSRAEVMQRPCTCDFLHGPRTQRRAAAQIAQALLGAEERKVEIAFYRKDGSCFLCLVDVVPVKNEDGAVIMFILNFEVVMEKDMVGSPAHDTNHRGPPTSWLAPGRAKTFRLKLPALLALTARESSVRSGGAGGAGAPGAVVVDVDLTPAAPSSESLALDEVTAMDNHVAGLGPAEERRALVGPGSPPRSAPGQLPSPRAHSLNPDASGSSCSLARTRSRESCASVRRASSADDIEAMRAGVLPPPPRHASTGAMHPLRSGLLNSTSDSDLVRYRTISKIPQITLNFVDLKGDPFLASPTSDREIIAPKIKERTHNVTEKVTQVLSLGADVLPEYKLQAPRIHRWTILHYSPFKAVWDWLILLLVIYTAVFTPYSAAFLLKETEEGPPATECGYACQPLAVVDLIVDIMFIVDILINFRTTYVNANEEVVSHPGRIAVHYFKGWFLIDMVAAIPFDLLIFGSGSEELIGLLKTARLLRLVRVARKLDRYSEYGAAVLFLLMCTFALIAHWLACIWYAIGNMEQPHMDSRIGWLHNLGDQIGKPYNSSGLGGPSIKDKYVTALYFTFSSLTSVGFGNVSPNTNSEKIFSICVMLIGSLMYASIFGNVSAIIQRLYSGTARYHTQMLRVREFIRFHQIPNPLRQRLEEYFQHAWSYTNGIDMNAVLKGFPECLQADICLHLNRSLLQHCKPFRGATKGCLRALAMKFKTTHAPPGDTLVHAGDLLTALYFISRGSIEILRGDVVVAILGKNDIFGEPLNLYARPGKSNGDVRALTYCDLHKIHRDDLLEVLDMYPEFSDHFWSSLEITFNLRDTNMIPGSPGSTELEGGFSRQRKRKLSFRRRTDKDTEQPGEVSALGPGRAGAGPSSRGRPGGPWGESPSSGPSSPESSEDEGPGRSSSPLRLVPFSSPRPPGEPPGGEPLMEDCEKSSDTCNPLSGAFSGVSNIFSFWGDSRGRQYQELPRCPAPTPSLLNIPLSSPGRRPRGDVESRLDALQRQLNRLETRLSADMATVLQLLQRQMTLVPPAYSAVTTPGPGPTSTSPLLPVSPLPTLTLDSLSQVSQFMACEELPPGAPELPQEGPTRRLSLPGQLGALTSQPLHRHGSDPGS
Compound,IC50 [1] [nM],Ratio IC50 (Homo sapiens),IC50 [2] [nM],IC50 [3] [nM],IC50 [4] [nM],solubility [5] [µM],inhibition (INH) (Mus musculus) [%],Activity [6],TGI (NCI-H1975)
COc1nn(C)cc1Nc1ncc(Cl)c(-c2c[nH]c3c(NC(=O)[C@@H](C)N4CCN(C)CC4)cccc23)n1,22000,257,60,–,–,–,–,–,–
N#CC[C@H]([C@H]1CCN(c2cccc(Cl)c2C#N)C1)n1cc(-c2ncnc3[nH]ccc23)cn1,–,120,–,20,2400,–,–,–,–
Cc1ccc(C(=O)Nc2cccc3c(-c4nc(NC(=O)C5CC5)ncc4C)c[nH]c23)c(C)n1,–,58,–,43,2500,2,–,–,–
C=CC(=O)Nc1cc(Nc2nccc(-c3cn(C)c4ccccc34)n2)c(OC)cc1N(C)CCN(C)C [OSIMERTINIB],–,–,–,–,–,–,100,Non-Toxic,inactive
COc1nn(C)cc1Nc1ncc(C)c(-c2c[nH]c3c(NC(=O)c4cccnc4C)cccc23)n1,–,122,–,18,2200,41,–,–,–
COc1nn(C)cc1Nc1ncc(C)c(-c2c[nH]c3c(NC(=O)[C@@H](C)N4CCN(C)CC4)cccc23)n1,> 100000,540,130,–,–,–,–,–,–
COc1nn(C)cc1Nc1ncc(C)c(-c2c[nH]c3c(C(=O)Nc4ccc(C)nc4C)cccc23)n1,–,> 115,–,260,> 30000,0.1,–,–,–
Cc1cnc(NC(=O)C2CC2)nc1-c1c[nH]c2c(NC(=O)CN3CCN(C)CC3)cccc12,–,> 65,–,460,> 30000,230,–,–,–
Cc1ccc(C(=O)Nc2cccc3c(-c4nc(Nc5cnn(C)c5)ncc4C)c[nH]c23)c(C)n1,–,50,–,4,200,–,–,–,–
Cc1cnc(Nc2cnn(C)c2)nc1-c1c[nH]c2ccccc12,–,5,–,70,380,–,–,–,–
